Reference: PubChem BioAssay
Inconclusive results are not listed. Calls of active or inactive are those of the source.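 Rule for the calls, unless noted: active = inhibition over a set limit, the all-compound mean plus 3 SD, in both replicate runs; inconclusive = over that limit in just one replicate run; inactive = at or under that limit in both runs.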

Legend:
[1] = OD615 S. cerevisiae growth inhibition, permissive medium, pilot counter-assay, permissive growth control for S. cerevisiae lifespan shortening project (AID 705;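 active = growth inhibition above 25% in both replicates, a cutoff set 3 SD above the mean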); conditions: OD615, 24 h, at 10 µM, stronger effect = higher value
In short: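 assay system = Saccharomyces cerevisiae strain carrying genetically modified DeaD replicative-lifespan system | technique = absorbance (optical density) at 615 nm | buffer or medium = permissive raffinose/galactose medium | timing = cells pre-grown 4 h, then 24 h compound exposure, 30 °C humidified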

[2] = Restrictive medium S. cerevisiae growth inhibition, OD615, pilot screen of yeast lifespan reduction project, restrictive growth control (AID 706;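 active = growth inhibition above a set limit, 3 SD over mean compound inhibition, in both replicates, cut at about 43% in these data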;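 note: modified DeaD lifespan yeast strain shifted to restrictive glucose medium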); conditions: OD615, 48 h, at 10 µM, stronger effect = higher value
In short: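 System: modified S. cerevisiae. Buffer or medium: CSMM-D glucose medium. Incubation: 4 h pre-growth plus 48 h compound exposure, 30 °C. Detection: absorbance (optical density) measured at 615 nm.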

[3] = viability gain of MRP-1-high H69AR cells under doxorubicin, pilot screen, MRP-1 activator project, CellTiter-Glo, duplicate (AID 807;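 active = viability increase at or above a cutoff of the median across tested compounds plus 3 SD, cut at about 8.5% in these data, passing the limit was not always enough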;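 note: compound pretreatment 18-22 h then 72 h combined with doxorubicin; 0% = doxorubicin alone and 100% = vehicle without doxorubicin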); conditions: H69AR viability with doxorubicin, CellTiter-Glo luminescence; at 10 µM; stronger effect = higher value
[4] = growth suppression of beta-catenin knockout HCT116, pilot screen, human colon tumor cells (AID 823;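 active = cell viability at or below a set limit in both duplicate runs, the limit being the all-compound median minus 4 SD, cut at about 23% in these data, passing the limit was not always enough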;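 note: 0% = wells killed by 20 µM Hyamine and 100% = untreated DMSO cell wells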); conditions: CellTiter-Glo, 60 h, at 10 µM, stronger effect = lower value
[5] = growth suppression of PTEN-deleted HCT116, pilot screen, cell-based, HCT116 clonal line, CellTiter-Glo (AID 824;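 active = viability at or below 27.92% in each of two runs, the all-compound median minus 4 SD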;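 note: 0% = 20 µM Hyamine control and 100% = vehicle cell control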); conditions: 60 h, at 10 µM, stronger effect = lower value
[6] = inhibitors of the yeast RAM network, pilot screen, dse1pr::URA3 reporter, 5-FOA selection (AID 869);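 note: 0% = DMSO wells with no growth and 100% = 10 µM 1-NA-PP1 with full growth; RAM network block rescues cells from 5-FOA so hits raise OD615 growth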; conditions: S. cerevisiae dse1pr::URA3 5-FOA growth, OD615, 2 d; at 10 µM; stronger effect = higher value; strain carries analog-sensitive mutant Cbk1 kinase
[7] = RAM signaling pathway blockade in yeast – S. cerevisiae, Pdr1DBD-CYC8 efflux-inhibited sensitized strain, primary screen (AID 1298;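 active = RAM network inhibition above 8.4% in each of two replicates, 3 SD over the compound average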;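 note: 0% = DMSO untreated cells without growth and 100% = 10 µM 1-NA-PP1 full growth; higher means more yeast growth rescued from 5-FOA killing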); conditions: S. cerevisiae cbk1-as DSE1-URA3 strain, 5-FOA growth OD615, 2 d; at 50 µM; stronger effect = higher value

Cc1ccc(O)c(C(=O)CC(=O)c2cccc(F)c2)c1
inactive: viability increase [3] -7.04% | viability [4] 40.6% | viability [5] 47.4% | inhibition [6] -0.695% | RAM network inhibition [7] -1.45%
active: growth inhibition [1] 35.8% | growth inhibition [2] 50%

COc1ccc(S(=O)(=O)Cc2ccc(C(=O)N3CCN(C(=O)c4ccco4)CC3)o2)cc1
inactive: growth inhibition [1] 0.785% | growth inhibition [2] 1.27% | viability increase [3] -2.09% | viability [4] 92.8% | viability [5] 100% | inhibition [6] 2.06% | RAM network inhibition [7] 3.94%

O=C(NC1CCCCC1)C(c1ccccc1)N1CCC2(CC1)OCCO2 (stereo unspecified)
inactive: growth inhibition [1] 0.86% | growth inhibition [2] 6.33% | viability increase [3] -4.79% | viability [4] 97.6% | viability [5] 95.5% | inhibition [6] 1.5% | RAM network inhibition [7] 1.43%

CC(=O)N1CCN(c2ccc(NCc3ccc(F)cc3)cc2)CC1
inactive: growth inhibition [1] -7.68% | growth inhibition [2] 0.705% | viability increase [3] -2.9% | viability [4] 90.1% | viability [5] 83.1% | inhibition [6] 2.81% | RAM network inhibition [7] 2.34%

CC(C)CC(NS(=O)(=O)c1ccc2c(c1)oc(=O)n2C)C(=O)N1CC=C(c2ccccc2)CC1 (stereo unspecified)
inactive: growth inhibition [1] -18.2% | growth inhibition [2] -14.5% | viability increase [3] -3.44% | viability [4] 85.9% | viability [5] 83.3% | inhibition [6] 0.535% | RAM network inhibition [7] 6.89%

Cc1cccn2c(=O)c3cc(C(=O)NCCCN4CCOCC4)n(C)c3nc12
inactive: growth inhibition [1] -4.96% | growth inhibition [2] -3.14% | viability increase [3] 0.44% | viability [4] 93.1% | viability [5] 93.1% | inhibition [6] 1.06% | RAM network inhibition [7] 0.37%

COCCOC(=O)c1c(C)oc2ccc(OCC=C(C)C)cc12
inactive: growth inhibition [1] -0.275% | growth inhibition [2] -6.21% | viability increase [3] 3.27% | viability [4] 97.8% | viability [5] 95% | inhibition [6] 0.175% | RAM network inhibition [7] 4.81%

Cc1cccc(Cn2c(N(C)Cc3ccccc3)nc3c2c(=O)[nH]c(=O)n3C)c1
inactive: growth inhibition [1] -0.355% | growth inhibition [2] -7.32% | viability increase [3] -2.61% | viability [4] 75.6% | viability [5] 64.8% | inhibition [6] 2.08% | RAM network inhibition [7] 2.26%

O=C(NCC1CCCO1)c1ccc2c(c1)C(=O)N(C1CCCCC1)C2=O (stereo unspecified)
inactive: growth inhibition [1] -10.7% | growth inhibition [2] -6.06% | viability increase [3] 1.19% | viability [4] 100% | viability [5] 91.5% | inhibition [6] 3.77% | RAM network inhibition [7] 3.57%

COc1ccc(Cl)cc1C(=O)NCC(c1ccco1)N1CCCC1 (stereo unspecified)
inactive: growth inhibition [1] -8.88% | growth inhibition [2] -4.32% | viability increase [3] -3.47% | viability [4] 81% | viability [5] 80.7% | inhibition [6] 2.23% | RAM network inhibition [7] 10.1%

Cc1cc(C(=O)NCC(c2ccco2)N(C)C)no1 (stereo unspecified)
inactive: growth inhibition [1] -3.54% | growth inhibition [2] -10.7% | viability increase [3] -2.83% | viability [4] 98.1% | viability [5] 99.6% | inhibition [6] 1.4% | RAM network inhibition [7] 8.39%

COc1ccc(CN2CCN(c3cccc(C)c3C)CC2)cc1OC
inactive: growth inhibition [1] -8.54% | growth inhibition [2] -1.75% | viability increase [3] -1.96% | viability [4] 51.8% | viability [5] 54% | inhibition [6] 1.5% | RAM network inhibition [7] 1.07%

CCc1ccccc1NC(=O)c1cc(-c2cccc(O)c2)on1
inactive: growth inhibition [1] -21.2% | growth inhibition [2] -5.59% | viability increase [3] -1.49% | viability [4] 98% | viability [5] 96% | inhibition [6] 4.72% | RAM network inhibition [7] 8.2%

COc1ccccc1NC(=O)C1=C(C)NC(=O)NC1c1cccc(OC)c1OC (stereo unspecified)
inactive: growth inhibition [1] -3.89% | growth inhibition [2] 2.57% | viability increase [3] -2.1% | viability [4] 104% | viability [5] 94.8% | inhibition [6] 0.545% | RAM network inhibition [7] 3.58%

CCOC(=O)C1CCCN(C(=O)C2CCN(c3nnc(-n4cccc4)s3)CC2)C1 (stereo unspecified)
inactive: growth inhibition [1] 5.27% | growth inhibition [2] 2.6% | viability increase [3] -2.17% | viability [4] 98.5% | viability [5] 90.8% | inhibition [6] 1.1% | RAM network inhibition [7] 2.55%

COc1cc(C(=O)n2nc(C)cc2C)cc(OC)c1OC
inactive: growth inhibition [1] -9.3% | growth inhibition [2] -12.6% | viability increase [3] -0.4% | viability [4] 99.5% | viability [5] 98.9% | inhibition [6] 1.08% | RAM network inhibition [7] 2.67%

Cc1ccc(NC(=O)C2C3C=CC4(CN(Cc5cccnc5)C(=O)C24)O3)cc1F (stereo unspecified)
inactive: growth inhibition [1] -0.35% | growth inhibition [2] -0.595% | viability increase [3] -1.71% | viability [4] 96.7% | viability [5] 97.2% | inhibition [6] 0.345% | RAM network inhibition [7] 9.57%

O=C(CSc1nc(-c2ccccc2)c(-c2ccccc2)o1)N1CCOCC1
inactive: growth inhibition [1] -8.68% | growth inhibition [2] -15.5% | viability increase [3] -3.26% | viability [4] 90.2% | viability [5] 89.6% | inhibition [6] 2.38% | RAM network inhibition [7] 4.54%

Cc1cccc(-n2c(Cc3cc(=O)[nH]c(=O)[nH]3)nnc2SCC(=O)NCC2CCCO2)c1 (stereo unspecified)
inactive: growth inhibition [1] -2.17% | growth inhibition [2] -13.5% | viability increase [3] -2.52% | viability [4] 93.5% | viability [5] 92.3% | inhibition [6] 0.535% | RAM network inhibition [7] -1.56%

CCOc1ccc(C2CC(c3ccc(CC)cc3)Nc3nc(N)nn32)cc1 (stereo unspecified)
inactive: growth inhibition [1] 13.7% | growth inhibition [2] 21.5% | viability increase [3] 5.61% | viability [4] 97.5% | viability [5] 90.2% | inhibition [6] 0.69% | RAM network inhibition [7] 8.15%

CSc1nnc(NC(=O)C2CCCCC2)s1
inactive: growth inhibition [1] -7.81% | growth inhibition [2] -6.62% | viability increase [3] 0.06% | viability [4] 97% | viability [5] 99.3% | inhibition [6] -0.045% | RAM network inhibition [7] 0.63%

CCOC(=O)C1=C(C)NC(=O)NC1c1ccc(OCC(=O)Nc2ccccc2)c(OC)c1 (stereo unspecified)
inactive: growth inhibition [1] -2.03% | growth inhibition [2] -26% | viability increase [3] -1.88% | viability [4] 102% | viability [5] 95% | inhibition [6] 2.01% | RAM network inhibition [7] 0.32%

O=C1CCCc2sc3c(c2N1)CCCCC3
inactive: growth inhibition [1] -3.24% | growth inhibition [2] 2.17% | viability increase [3] -0.35% | viability [4] 98.3% | viability [5] 91.6% | inhibition [6] 1.12% | RAM network inhibition [7] 3.61%

Cc1cc(C)n(-c2nnc(C)n2/N=C/c2cc(Br)ccc2OCc2ccccc2)n1
active: viability [4] 12.4% | viability [5] 8.96%
inactive: growth inhibition [1] -10.3% | growth inhibition [2] 13.9% | viability increase [3] -7.71% | inhibition [6] 0.37% | RAM network inhibition [7] -1.07%

CC(C)(C)OC(=O)N1CCC(C(N)=O)CC1
inactive: growth inhibition [1] -1.93% | growth inhibition [2] 0.2% | viability increase [3] -0.33% | viability [4] 103% | viability [5] 104% | inhibition [6] 0.535% | RAM network inhibition [7] 0.06%

Cc1ccc(-c2nc(CS(=O)(=O)CC(=O)N3CC(C)CC(C)C3)c(C)o2)cc1 (stereo unspecified)
inactive: growth inhibition [1] 0.15% | growth inhibition [2] 4.4% | viability increase [3] -2.57% | viability [4] 58% | viability [5] 72.8% | inhibition [6] 1.93% | RAM network inhibition [7] 3.8%

Cc1ccc(S(=O)(=O)N2CCCC2C(=O)Nc2nc3ccccc3s2)cc1 (stereo unspecified)
inactive: growth inhibition [1] -4.55% | growth inhibition [2] -5.41% | viability increase [3] -3.97% | viability [4] 79.7% | viability [5] 80.7% | inhibition [6] 2.12% | RAM network inhibition [7] 4.05%

CC1CCN(c2nc3c(c(=O)[nH]c(=O)n3C)n2Cc2ccccc2Cl)CC1
inactive: growth inhibition [1] -10.2% | growth inhibition [2] -20.9% | viability increase [3] -6.47% | viability [4] 87.6% | viability [5] 72% | inhibition [6] 2.75% | RAM network inhibition [7] 9.67%

CCN1CCN(CC(=O)Nc2ccccc2)C(=O)C1=O
inactive: growth inhibition [1] -2.23% | growth inhibition [2] 9.12% | viability increase [3] 0.2% | viability [4] 103% | viability [5] 107% | inhibition [6] 1.19% | RAM network inhibition [7] -0.21%

O=C(Cn1c(CN2CCCCC2)nc2ccccc2c1=O)NC1CCCCC1
inactive: growth inhibition [1] -7.65% | growth inhibition [2] -24.4% | viability increase [3] -2.4% | viability [4] 95.4% | viability [5] 88% | inhibition [6] -0.59% | RAM network inhibition [7] -1.71%

COc1ccc(CCNc2oc(-c3ccc(C)cc3)nc2C#N)cc1OC
inactive: growth inhibition [1] -10.8% | growth inhibition [2] -13.3% | viability increase [3] -0.33% | viability [4] 95.8% | viability [5] 104% | inhibition [6] 0.67% | RAM network inhibition [7] -0.47%

COc1ccc(CCNc2ncnc3nc[nH]c23)cc1OC
inactive: growth inhibition [1] 0.1% | growth inhibition [2] 20% | viability increase [3] -3.11% | viability [4] 82.8% | viability [5] 84.7% | inhibition [6] 0.57% | RAM network inhibition [7] 1.46%

CCOC(=O)Cc1csc(NC(=O)CN2C(=O)c3ccccc3S2(=O)=O)n1
inactive: growth inhibition [1] -8.36% | growth inhibition [2] -15% | viability increase [3] -2.2% | viability [4] 96.9% | viability [5] 101% | inhibition [6] 3.63% | RAM network inhibition [7] 5.65%
